Reference: ChEMBL document CHEMBL4145680, “Tau-Centric Multitarget Approach for Alzheimer's Disease: Development of First-in-Class Dual Glycogen Synthase Kinase 3β and Tau-Aggregation Inhibitors” (J Med Chem, 2018)
Active and inactive are the calls of the source.

Columns and labels:
[1] = Permeability in pH 7.4 PBS incubated for 2.5 hrs by PAMPA-BBB assay; format: ADME; details: read-out: permeability
How it was run: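 PAMPA-BBB: donor filter coated with porcine brain lipid in dodecane (20 mg/mL). Compounds in PBS pH 7.4/EtOH 70:30, acceptor filled with the same. Sandwich incubated 2.5 h at 25 °C, then donor and acceptor concentrations measured by UV at 3–5 wavelengths, 3 wells, two runs. Ten reference drugs included for validation.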

[2] = Hepatotoxicity in human HepG2 cells assessed as reduction in cell viability at 5 to 50 uM incubated for 24 hrs by MTT assay; format: toxicity, cell-based; details: hepg2, 24 h
How it was run: (§1)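 HepG2 cells grown in DMEM with 10% FBS at 37 °C, 5% CO2, seeded at 0.5 × 10^5 cells/well and left 24 h. Exposed in serum-free DMEM for 24 h (concentrations listed as 0, 10, 25, 50 µM; elsewhere 0, 5, 25, 50 µM). MTT 0.1 mg/mL for 10 min at 37 °C in the dark. Formazan dissolved in Tris/Triton X-100, A570. Mean ± SE of ≥3 experiments in triplicate; reported as % of control.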

[3] = biological target: T1, Glycogen synthase kinase-3 beta (Homo sapiens, UniProt P49841); experiment: Inhibition of GSK3beta (unknown origin) using GS-2 peptide substrate incubated for 30 mins by kinase-Glo luminescent assay
How it was run: (§2)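 Human recombinant GSK-3β, 20 ng, in 50 mM HEPES pH 7.5 with 1 mM EDTA, 1 mM EGTA and Mg acetate. Incubated 30 min at 30 °C, then Kinase-Glo luminescence read after 10 min. Activity scaled between no-inhibitor and full-inhibition reference controls.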
Target sequence in this assay (P49841 whole entry): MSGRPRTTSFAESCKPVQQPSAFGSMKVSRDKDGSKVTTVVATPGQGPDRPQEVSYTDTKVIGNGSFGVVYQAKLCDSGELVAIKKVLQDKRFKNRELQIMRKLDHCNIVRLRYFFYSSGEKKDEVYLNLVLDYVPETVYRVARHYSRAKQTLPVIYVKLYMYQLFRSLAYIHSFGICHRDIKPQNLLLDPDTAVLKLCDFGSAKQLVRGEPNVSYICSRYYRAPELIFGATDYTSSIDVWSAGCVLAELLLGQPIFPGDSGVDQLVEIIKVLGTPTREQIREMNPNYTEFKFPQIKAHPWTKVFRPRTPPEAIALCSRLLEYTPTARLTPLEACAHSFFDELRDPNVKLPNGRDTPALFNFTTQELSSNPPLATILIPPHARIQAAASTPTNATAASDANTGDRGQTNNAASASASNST

[4] = biological target: T1, Glycogen synthase kinase-3 beta; experiment: Inhibition of GSK3beta (unknown origin) at 10 uM using GS-2 peptide substrate incubated for 30 mins by kinase-Glo luminescent assay
How it was run: as §2, with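 “acetate. Substrate prephosphorylated GS-2 peptide 25 µM with 1 µM ATP; DMSO ≤1%.” for “acetate.”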
Target sequence in this assay (P49841 whole entry, looked up): as the sequence (P49841 whole entry) above

[5] = test system: Cerebellar granule neurone; experiment: Neurotoxicity in rat primary cerebellar granule neurons assessed as reduction in cell viability at 5 uM incubated for 24 hrs by MTT assay; format: toxicity
How it was run: (§3)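 Cerebellar granule neurons from 7-day-old rat pups, plated on poly-L-lysine at 3 × 10^5 cells/well in BME with FBS and 25 mM KCl. Cytosine arabinoside 10 µM added at 16 h. At 7 days in vitro, switched to serum-free BME with 25 mM KCl and treated 24 h at 0, 5, 25 or 50 µM. MTT 0.1 mg/mL for 20 min at 37 °C, A570. Mean ± SE of ≥3 experiments in triplicate, as % of control.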

[6] = Inhibition of AcPHF6 peptide aggregation in pH 7.4 phosphate buffer at 10 uM by atomic force microscopy
How it was run: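 AcPHF6 500 µM in water diluted to 50 µM in 50 mM phosphate pH 7.4, ±10 µM compound, no ThT. Incubated 80 min at 25 °C with 10 s shaking at 400 rpm each minute. Ultrafiltered (30 kDa cut-off), buffer exchanged to water, and the retained high-MW fraction adsorbed on mica. Imaged by PeakForce tapping-mode AFM.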

[7] = biological target: T1, Glycogen synthase kinase-3 beta; experiment: Competitive inhibition of GSK3beta (unknown origin) at 10 uM using fixed level of GS-2 peptide substrate and varying ATP levels incubated for 30 mins by kinase-Glo luminescent assay
How it was run: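 Human recombinant GSK-3β, 20 ng per reaction, in HEPES pH 7.5 buffer with EDTA, EGTA and Mg acetate. GS-2 prephosphorylated peptide held at 25 µM; ATP varied from 1 to 50 µM along with inhibitor level. 30 min at 30 °C, then Kinase-Glo luminescence read after 10 min. Lineweaver–Burk double-reciprocal analysis; means of two experiments, each run in triplicate.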
Target sequence in this assay (P49841 whole entry, looked up): as the sequence (P49841 whole entry) above

[8] = biological target: T1, Glycogen synthase kinase-3 beta; experiment: Inhibition of GSK3beta (unknown origin) pre-incubated for 30 mins followed by ULight-GS (Ser641/pSer657) peptide substrate addition and measured after 1 hr by TR-FRET assay
Target sequence in this assay (P49841 whole entry): as above

[9] = Inhibition of AcPHF6 peptide aggregation in pH 7.4 phosphate buffer at 20 uM by CD Spectroscopy
[10] = biological target: T1, Glycogen synthase kinase-3 beta; experiment: Inhibition of okadaic acid-induced GSK-3beta-mediated tau hyperphosphorylation in human SH-SY5Y cells assessed as increase in cell viability pre-incubated for 1 hr before okadaic acid stimulation for 24 hrs by MTT assay; format: cell-based
How it was run: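 SH-SY5Y cells grown in DMEM with 10% FBS, seeded at 60000 per well and used 48 h later. Compound given 1 h before 30nM okadaic acid, then 24 h incubation. Viability by MTT, 0.5mg/mL for at least 4 h, formazan dissolved in DMSO, absorbance at 595 nm. Expressed relative to control (=100); n=6 from three independent experiments.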
Target sequence in this assay (P49841 whole entry, looked up): as the sequence (P49841 whole entry) above

[11] = biological target: Casein kinase I isoform delta (Homo sapiens) (UniProt P48730); experiment: Inhibition of human recombinant CK1delta at 10 uM incubated for 60 mins by Kinase-Glo assay
How it was run: (§4)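 Human recombinant CK1δ or CK1ε, 16 ng, in 50 mM HEPES pH 7.5 with 10 mM MgCl2, 1 mM EGTA and Brij-35. Substrate 0.1% casein with 4 µM ATP; compound diluted to 10 µM before addition, DMSO ≤1%. Incubated 60 min at 30 °C, then Kinase-Glo luminescence read. Inhibition relative to no-inhibitor activity; mean of two experiments.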

[12] = biological target: CDC7/DBF4 (Cell division cycle 7-related protein kinase/Activator of S phase kinase) (Homo sapiens) (UniProt Q9UBU7+O00311); experiment: Inhibition of CDC7/Dbf4 (unknown origin) at 10 uM incubated for 60 mins by Kinase-Glo assay; format: protein-complex assay; details: in the assay text read “ADP-Glo assay” for “Kinase-Glo assay”
How it was run: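 CDC7/DBF4 enzyme, 25 ng/well, with 10 µM ATP (final) and PDKtide substrate. Incubated 60 min at room temperature. ADP-Glo reagent added for 40 min, then detection reagent for 30 min, and luminescence read. Inhibition calculated relative to the no-inhibitor maximum.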

[13] = biological target: Casein kinase I isoform epsilon (Homo sapiens) (UniProt P49674); experiment: Inhibition of human recombinant CK1epsilon at 10 uM incubated for 60 mins by Kinase-Glo assay; how it was run: as §4
[14] = test system: Cerebellar granule neurone; experiment: Neurotoxicity in rat primary cerebellar granule neurons assessed as reduction in cell viability at 5 to 25 uM incubated for 24 hrs by MTT assay; format: toxicity; how it was run: as §3
[15] = biological target: T1, Glycogen synthase kinase-3 beta; experiment: Inhibition of GSK3beta (unknown origin) at 10 uM
How it was run: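 Human recombinant GSK-3β (20 ng) with 25 µM GS-2 prephosphorylated peptide and 1 µM ATP in 50 mM HEPES pH 7.5, 1 mM EDTA, 1 mM EGTA, Mg acetate. DMSO at most 1%. 30 min at 30 °C; reaction stopped with Kinase-Glo, luminescence read after 10 min. Activity scaled between no inhibitor and full inhibition by a reference inhibitor.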
Target sequence in this assay (P49841 whole entry, looked up): as the sequence (P49841 whole entry) above

[16] = test system: Cerebellar granule neurone; experiment: Neurotoxicity in rat primary cerebellar granule neurons assessed as reduction in cell viability at 50 uM incubated for 24 hrs by MTT assay; format: toxicity; how it was run: as §3
[17] = Hepatotoxicity in human HepG2 cells assessed as reduction in cell viability incubated for 24 hrs by MTT assay; format: toxicity, cell-based; details: hepg2, 24 h; how it was run: as §1

Chain of Casein kinase I isoform delta (Homo sapiens) (P48730 whole entry, looked up, canonical isoform): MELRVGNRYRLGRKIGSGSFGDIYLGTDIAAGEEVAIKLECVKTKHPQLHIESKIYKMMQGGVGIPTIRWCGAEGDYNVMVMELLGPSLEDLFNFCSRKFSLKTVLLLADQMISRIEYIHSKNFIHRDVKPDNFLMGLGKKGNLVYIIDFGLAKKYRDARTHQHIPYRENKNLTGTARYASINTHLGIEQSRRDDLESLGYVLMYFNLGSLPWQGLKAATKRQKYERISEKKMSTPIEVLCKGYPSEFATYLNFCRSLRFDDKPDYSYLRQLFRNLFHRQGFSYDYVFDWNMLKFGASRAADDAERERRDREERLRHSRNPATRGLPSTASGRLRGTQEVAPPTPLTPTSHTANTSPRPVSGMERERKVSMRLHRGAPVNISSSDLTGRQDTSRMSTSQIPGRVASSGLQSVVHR
Chain of CDC7/DBF4 (Cell division cycle 7-related protein kinase/Activator of S phase kinase) (Homo sapiens) (O00311 whole entry, looked up): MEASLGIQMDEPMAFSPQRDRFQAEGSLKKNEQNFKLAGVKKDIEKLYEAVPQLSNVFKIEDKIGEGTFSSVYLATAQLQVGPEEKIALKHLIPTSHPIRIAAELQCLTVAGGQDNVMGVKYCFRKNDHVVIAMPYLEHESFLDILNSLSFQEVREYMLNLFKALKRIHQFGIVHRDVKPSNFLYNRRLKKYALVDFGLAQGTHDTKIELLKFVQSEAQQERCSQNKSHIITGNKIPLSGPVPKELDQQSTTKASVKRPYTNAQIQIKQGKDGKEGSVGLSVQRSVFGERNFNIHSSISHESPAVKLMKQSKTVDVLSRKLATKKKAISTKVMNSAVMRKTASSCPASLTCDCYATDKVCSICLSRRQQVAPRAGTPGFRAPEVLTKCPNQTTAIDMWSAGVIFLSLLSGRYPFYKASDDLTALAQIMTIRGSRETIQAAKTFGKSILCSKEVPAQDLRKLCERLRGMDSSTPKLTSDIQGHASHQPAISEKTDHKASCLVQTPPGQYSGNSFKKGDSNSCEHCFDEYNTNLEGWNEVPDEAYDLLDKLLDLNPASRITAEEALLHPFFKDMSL
Chain of CDC7/DBF4 (Cell division cycle 7-related protein kinase/Activator of S phase kinase) (Homo sapiens) (Q9UBU7 whole entry, looked up): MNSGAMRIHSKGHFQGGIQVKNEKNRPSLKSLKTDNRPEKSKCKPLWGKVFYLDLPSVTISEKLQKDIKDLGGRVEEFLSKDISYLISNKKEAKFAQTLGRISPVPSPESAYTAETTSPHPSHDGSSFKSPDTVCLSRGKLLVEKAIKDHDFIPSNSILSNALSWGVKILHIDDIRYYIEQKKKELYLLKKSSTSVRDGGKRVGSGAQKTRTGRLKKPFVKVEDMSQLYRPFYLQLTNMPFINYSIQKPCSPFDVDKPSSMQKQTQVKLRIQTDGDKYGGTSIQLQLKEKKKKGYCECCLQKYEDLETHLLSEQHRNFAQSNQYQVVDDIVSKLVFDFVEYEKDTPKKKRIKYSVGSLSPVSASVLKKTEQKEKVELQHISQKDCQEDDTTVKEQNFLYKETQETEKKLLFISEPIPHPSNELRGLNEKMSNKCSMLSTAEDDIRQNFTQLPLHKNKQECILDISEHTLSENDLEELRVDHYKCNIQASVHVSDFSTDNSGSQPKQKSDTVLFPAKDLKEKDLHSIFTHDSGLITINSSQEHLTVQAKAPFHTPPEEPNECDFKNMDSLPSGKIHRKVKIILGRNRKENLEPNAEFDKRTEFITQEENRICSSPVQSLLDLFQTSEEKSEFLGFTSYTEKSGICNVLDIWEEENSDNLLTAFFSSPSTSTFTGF
Chain of Casein kinase I isoform epsilon (Homo sapiens) (P49674 whole entry, looked up, canonical isoform): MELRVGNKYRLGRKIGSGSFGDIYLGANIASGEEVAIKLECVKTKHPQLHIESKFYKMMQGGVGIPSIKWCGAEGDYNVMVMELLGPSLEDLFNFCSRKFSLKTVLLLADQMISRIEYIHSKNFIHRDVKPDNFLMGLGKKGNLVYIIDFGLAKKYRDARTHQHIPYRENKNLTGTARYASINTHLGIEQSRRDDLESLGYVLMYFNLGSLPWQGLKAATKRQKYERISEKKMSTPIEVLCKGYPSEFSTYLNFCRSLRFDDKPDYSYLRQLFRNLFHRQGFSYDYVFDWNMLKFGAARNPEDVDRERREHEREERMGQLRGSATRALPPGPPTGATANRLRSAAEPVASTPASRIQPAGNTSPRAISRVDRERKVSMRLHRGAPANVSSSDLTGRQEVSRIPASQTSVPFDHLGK

For `O=C1NC(=O)/C(=C/c2cc3ccccc3s2)S1`, the Papp at 2.5 h [1] was greater than 30.7 nm/s, the Activity [2] was “Non-Toxic” and the IC50 [3] was 7.47 µM. The inhibition [4] was greater than 50% and the Activity [5] was “Toxic”.

`O=C1NC(=O)/C(=C/c2ccc3ccccc3c2)S1` showed an IC50 [3] greater than 10 µM and an inhibition [4] of less than 50%.

In the case of `O=C1NC(=O)/C(=C/c2c[nH]c3ccccc23)S1`, the Papp at 2.5 h [1] is reported as greater than 30.7 nm/s, the inhibition [6] is reported as “Active” and the Activity [2] is reported as “Non-Toxic”. For the same compound, the inhibition [7] was “Active”, the IC50 [8] was 21 µM and the inhibition [9] was “Active”. The inhibition [10] was “Active”, the IC50 [3] was 4.93 µM and the inhibition [4] was greater than 50%. For the same compound, the inhibition [11] was “inactive”, the inhibition [12] was “inactive” and the inhibition [13] was “inactive”. For the same compound, the Activity [14] was “Non-Toxic”, the inhibition [15] was 95% and the Activity [16] was “Toxic”.

In the case of `CN(C)c1ccccc1/C=C1\SC(=O)NC1=O`, the Papp at 2.5 h [1] is reported as greater than 30.7 nm/s, the Activity [17] is reported as “Dose-dependent effect” and the IC50 [3] is reported as 9.22 µM. The inhibition [4] was greater than 50% and the Activity [5] was “Toxic”.

With `O=C1NC(=O)/C(=C/c2cc3ccccc3o2)S1` the IC50 [3] was greater than 10 µM and the inhibition [4] was less than 50%.

`CN(C)c1ccc(/C=C2\SC(=O)NC2=O)cc1` showed an IC50 [3] greater than 10 µM and an inhibition [4] of less than 50%.

Work on `O=C1NC(=O)/C(=C/c2ccccc2F)S1` yielded an IC50 [3] greater than 10 µM and an inhibition [4] of less than 50%.

For `CCc1ccc(CCOc2ccc(CC3SC(=O)NC3=O)cc2)nc1` (stereo not given) [PIOGLITAZONE], the Activity [17] was “Dose-dependent effect” and the Activity [5] was “Toxic”.

`CN(C)c1ccc(/C=C/C=C2\SC(=O)NC2=O)cc1` showed an IC50 [3] greater than 10 µM and an inhibition [4] of less than 50%.

Compound `O=C1NC(=O)/C(=C/c2ccccc2OCc2ccccc2)S1` has an IC50 [3] greater than 10 µM and an inhibition [4] of less than 50%.

For `O=C1NC(=O)/C(=C/c2ccc(-c3ccccc3)cc2)S1`, the IC50 [3] was greater than 10 µM and the inhibition [4] was less than 50%.

`O=C1NC(=O)/C(=C/c2ccccn2)S1` gave an IC50 [3] greater than 10 µM and an inhibition [4] of less than 50%.

`O=C1NC(=O)/C(=C/c2cccnc2)S1` showed an IC50 [3] of 8.75 µM and an inhibition [4] greater than 50%.

In the case of `COc1ccc2nc(Cl)c(/C=C3\SC(=O)NC3=O)cc2c1`, the IC50 [3] is reported as 3.55 µM and the inhibition [4] is reported as greater than 50%.

With `O=C1NC(=O)/C(=C/c2ccccc2)S1` the IC50 [3] was greater than 10 µM and the inhibition [4] was less than 50%.

For `CN(C)c1cccc(/C=C2\SC(=O)NC2=O)c1`, the Papp at 2.5 h [1] was greater than 30.7 nm/s, the Activity [17] was “Dose-dependent effect” and the IC50 [3] was 8.54 µM. For the same compound, the inhibition [4] was greater than 50% and the Activity [5] was “Toxic”.

With `O=C1NC(=O)/C(=C/c2ccc(O)cc2)S1` the IC50 [3] was 8.99 µM and the inhibition [4] was greater than 50%.

Work on `O=C1NC(=O)/C(=C/c2ccco2)S1` yielded an IC50 [3] greater than 10 µM and an inhibition [4] of less than 50%.

Compound `COc1cc(/C=C2\SC(=O)NC2=O)cc2c1OCO2` has an IC50 [3] greater than 10 µM and an inhibition [4] of less than 50%.

For `O=C1NC(=O)/C(=C/c2ccc(F)cc2)S1`, the IC50 [3] was greater than 10 µM and the inhibition [4] was less than 50%.

For `O=C1NC(=O)/C(=C/c2c3ccccc3cc3ccccc23)S1`, the IC50 [3] was greater than 10 µM and the inhibition [4] was less than 50%.

With `O=C1NC(=O)/C(=C/c2c(-c3ccccc3)[nH]c3ccccc23)S1` the IC50 [3] was 6.03 µM and the inhibition [4] was greater than 50%.

`O=C1NC(=O)/C(=C/C=C/c2ccccc2)S1` gave an IC50 [3] greater than 10 µM and an inhibition [4] of less than 50%.

Compound `O=C1NC(=O)/C(=C/c2cc3ccccc3nc2Cl)S1` has an IC50 [3] of 6.13 µM and an inhibition [4] greater than 50%.

Work on `COc1ccc2[nH]cc(/C=C3\SC(=O)NC3=O)c2c1` yielded an IC50 [3] greater than 10 µM and an inhibition [4] of less than 50%.

`O=C1NC(=O)/C(=C/c2ccncc2)S1` gave an IC50 [3] of 1.42 µM and an inhibition [4] greater than 50%.

`COc1cc(/C=C2\SC(=O)NC2=O)ccc1O` showed an inhibition [4] greater than 50%.

`O=C1NC(=O)/C(=C/c2ccccc2O)S1` gave an IC50 [3] greater than 10 µM and an inhibition [4] of less than 50%.

Compound `O=C1NC(=O)/C(=C/c2cccs2)S1` has an IC50 [3] of 7.99 µM and an inhibition [4] greater than 50%.

Work on `Cn1c(/C=C2\SC(=O)NC2=O)nc2ccccc21` yielded an IC50 [3] greater than 10 µM and an inhibition [4] of less than 50%.

In the case of `O=C1NC(=O)/C(=C/c2ccc(O)c([N+](=O)[O-])c2)S1`, the IC50 [3] is reported as 9.22 µM and the inhibition [4] is reported as greater than 50%.

With `O=C1NC(=O)/C(=C/c2ccc3c(c2)OCCO3)S1` the IC50 [3] was 7.01 µM and the inhibition [4] was greater than 50%.

In the case of `O=C1NC(=O)/C(=C/c2cccc(F)c2)S1`, the IC50 [3] is reported as greater than 10 µM.

`O=C1NC(=O)/C(=C/c2cccc(O)c2)S1` showed an IC50 [3] greater than 10 µM and an inhibition [4] of less than 50%.

For `COc1ccc(/C=C2\SC(=O)NC2=O)c(O)c1`, the IC50 [3] was 7.08 µM and the inhibition [4] was greater than 50%.
